Results: ChEMBL document CHEMBL4400529, “Structure-based drug design, synthesis, In vitro, and In vivo biological evaluation of indole-based biomimetic analogs targeting estrogen receptor-α inhibition” (Eur J Med Chem, 2019)
pIC50: −log10 of the molar value. Active and inactive are the calls of the source. The rule behind the calls is not given here.

How the values were obtained:
Estrogen receptor = biological target: T1, Estrogen receptor (Homo sapiens, UniProt P03372); assay: Inhibition of estrogen receptor-alpha (unknown origin) by ELISA
T1 sequence (P03372 whole entry): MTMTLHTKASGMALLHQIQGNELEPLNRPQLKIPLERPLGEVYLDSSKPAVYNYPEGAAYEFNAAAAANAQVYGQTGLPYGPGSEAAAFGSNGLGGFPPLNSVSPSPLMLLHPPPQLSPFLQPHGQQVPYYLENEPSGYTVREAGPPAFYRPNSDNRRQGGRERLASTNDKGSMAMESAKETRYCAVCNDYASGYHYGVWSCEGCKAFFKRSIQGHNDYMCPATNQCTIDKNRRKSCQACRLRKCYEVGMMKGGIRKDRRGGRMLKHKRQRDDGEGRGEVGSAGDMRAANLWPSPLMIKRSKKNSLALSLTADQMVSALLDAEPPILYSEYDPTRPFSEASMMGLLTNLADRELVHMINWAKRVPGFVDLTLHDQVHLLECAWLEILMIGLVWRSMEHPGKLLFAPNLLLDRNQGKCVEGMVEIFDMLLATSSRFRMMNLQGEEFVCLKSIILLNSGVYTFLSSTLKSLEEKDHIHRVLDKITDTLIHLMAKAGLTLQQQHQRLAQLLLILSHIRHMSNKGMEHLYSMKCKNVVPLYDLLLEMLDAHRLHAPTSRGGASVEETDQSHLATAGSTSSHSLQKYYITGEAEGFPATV

T47D = assay: Antiproliferative activity against human T47D cells after 24 hrs by MTT assay; format: functional, cell-based
Procedure, shortened: (§1)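 Cells from ATCC, subcultured by an earlier reported method, then exposed to 5-fold serial dilutions in triplicate for 24 h. Cells were washed with PBS, given MTT for 2 h, then dissolved in DMSO. Absorbance read at 570 nm.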

MCF7 = assay: Antiproliferative activity against human MCF7 cells after 24 hrs by MTT assay; format: functional, cell-based; details: MCF7, 24 h; procedure, shortened: as §1
[1] = Acute toxicity in Swiss albino mouse assessed induction of behavioural changes at 10 mg/mouse, ip dosed once weekly; format: organism-based; details: in vivo
Procedure, shortened: (§2)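 Normal female-strain-unspecified mice got a single i.p. dose of 10 mg/mouse. They were watched for 7 days for short-term acute toxic signs, behavioural changes and mortality.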

Mus musculus [2] = assay: Decrease in ER-alpha protein expression in tumors of Swiss albino mouse mouse implanted with mouse EAC cells at 5 mg/mouse, ip dosed once weekly starting 5 days after inoculation by immunohistochemical analysis relative to control; format: functional; set-up: scale not given: the % may be the effect or the level left
Procedure, shortened: (§3)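 Tumors from the EAC mouse model after 15 days of treatment were stained by avidin-biotin immunoperoxidase using an anti-ER-α monoclonal antibody (1:100 in PBS), detected with DAB and counterstained with Mayer's hematoxylin. A section without primary antibody served as negative control. Percentage of positive cells estimated in 10 random fields per section per animal. Mean ± SD, n=10.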

[3] = Acute toxicity in Swiss albino mouse assessed induction of toxic signs at 10 mg/mouse, ip dosed once weekly; format: organism-based; details: in vivo; procedure, shortened: as §2
Mus musculus [4] = assay: Decrease in ER-alpha protein expression in tumors of Swiss albino mouse mouse implanted with mouse EAC cells at 10 mg/mouse, ip dosed once weekly starting 5 days after inoculation by immunohistochemical analysis relative to fulvestrant; format: functional; set-up: scale not given: the % may be the effect or the level left; procedure, shortened: as §3
Ehrlich [5] = assay: Antitumor activity against mouse EAC cells implanted in Swiss albino mouse assessed as increase in necrotic areas in outer zone of tumor mass at 10 mg/mouse, ip dosed once weekly starting 5 days after inoculation by hematoxylin and eosin staining-based assay; format: functional, organism-based
Procedure, shortened: (§4)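 EAC solid tumors in female Swiss albino mice, with weekly i.p. treatment in 10% Tween 80 against vehicle and fulvestrant controls. Tumors were collected on day 15, formalin-fixed, paraffin-embedded and stained with H&E. Necrotic index scored in 10 random fields per section per animal. n=10, one-way ANOVA with Tukey-Kramer.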

Mus musculus [6] = assay: Decrease in ER-alpha protein expression in tumors of Swiss albino mouse mouse implanted with mouse EAC cells at 5 mg/mouse, ip dosed once weekly starting 5 days after inoculation by immunohistochemical analysis relative to fulvestrant; format: functional; set-up: scale not given: the % may be the effect or the level left; procedure, shortened: as §3
[7] = Acute toxicity in Swiss albino mouse assessed induction of mortality at 10 mg/mouse, ip dosed once weekly; format: organism-based; details: in vivo; procedure, shortened: as §2
Ehrlich [8] = assay: Antitumor activity against mouse EAC cells implanted in Swiss albino mouse assessed as reduction in viable tumor cell area in outer zone of tumor mass at 10 mg/mouse, ip dosed once weekly starting 5 days after inoculation by hematoxylin and eosin staining-based assay; format: functional, organism-based; procedure, shortened: as §4
[9] = Acute toxicity in Swiss albino mouse implanted with mouse EAC cells assessed effect on body weight at 5 to 10 mg/mouse, ip dosed once weekly starting 5 days after inoculation and measured up to 20 days after inoculation; format: organism-based; details: in vivo
Procedure, shortened: (§5)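 Female Swiss albino mice were given EAC cells from donor ascitic fluid, diluted in sterile saline to ~12.5 × 10^6/mL, 0.2 mL i.m. into the left thigh. Once-weekly i.p. dosing in 10% Tween 80 began at a palpable ~100 mm3 mass; controls got vehicle. Tumour volume (caliper, L × H² × 0.52) and body weight were taken over 15 days; n=10, mean ± SD, ANOVA/Tukey-Kramer.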

Ehrlich [10] = assay: Antitumor activity against mouse EAC cells implanted in Swiss albino mouse assessed as reduction in tumor size at 5 to 10 mg/mouse, ip dosed once weekly starting 5 days after inoculation and measured 9 and 12 days of treatment relative to fulvestrant; format: functional, organism-based
Procedure, shortened: (§6)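 Female Swiss albino mice received EAC cells from donor ascitic fluid (~12.5 × 10^6/mL in sterile saline, 0.2 mL) i.m. into the left thigh. Treatment began at a palpable mass of ~100 mm3, given i.p. once weekly in 10% Tween 80 against vehicle and fulvestrant 5 mg/mouse controls. Caliper tumor volume = L × H² × 0.52. Mean ± SD, n=10, one-way ANOVA with Tukey-Kramer.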

Ehrlich [11] = assay: Antitumor activity against mouse EAC cells implanted in Swiss albino mouse assessed as reduction in tumor volume at 5 mg/mouse, ip dosed once weekly starting 5 days after inoculation and measured on 15 days of treatment relative to fulvestrant; format: functional, organism-based; procedure, shortened: as §6
Ehrlich [12] = assay: Antitumor activity against mouse EAC cells implanted in Swiss albino mouse assessed as induction of tumor degeneration in outer zone of tumor mass at 10 mg/mouse, ip dosed once weekly starting 5 days after inoculation by hematoxylin and eosin staining-based assay; format: functional, organism-based; procedure, shortened: as §4
Mus musculus [13] = assay: Decrease in ER-alpha protein expression in tumors of Swiss albino mouse mouse implanted with mouse EAC cells at 10 mg/mouse, ip dosed once weekly starting 5 days after inoculation by immunohistochemical analysis relative to control; format: functional; set-up: scale not given: the % may be the effect or the level left; procedure, shortened: as §3
Ehrlich [14] = assay: Antitumor activity against mouse EAC cells implanted in Swiss albino mouse assessed as induction of necrosis at 5 mg/mouse, ip dosed once weekly starting 5 days after inoculation by hematoxylin and eosin staining-based assay; format: functional, organism-based; procedure, shortened: as §4
Ehrlich [15] = assay: Antitumor activity against mouse EAC cells implanted in Swiss albino mouse assessed as reduction in tumor volume at 10 mg/mouse, ip starting 5 days after inoculation dosed once weekly and measured on 15 days of treatment relative to fulvestrant; format: functional, organism-based; procedure, shortened: as §6
Ehrlich [16] = assay: Antitumor activity against mouse EAC cells implanted in Swiss albino mouse assessed as focal necrotic areas in deeper parts of tumor mass at 10 mg/mouse, ip dosed once weekly starting 5 days after inoculation by hematoxylin and eosin staining-based assay; format: functional, organism-based; procedure, shortened: as §4
Ehrlich [17] = assay: Antitumor activity against mouse EAC cells implanted in Swiss albino mouse assessed as viable cell area in deeper parts of tumor mass at 10 mg/mouse, ip dosed once weekly starting 5 days after inoculation by hematoxylin and eosin staining-based assay; format: functional, organism-based; procedure, shortened: as §4
Ehrlich [18] = assay: Antitumor activity against mouse EAC cells implanted in Swiss albino mouse assessed as reduction in tumor size at 5 mg/mouse, ip dosed once weekly starting 5 days after inoculation; format: functional, organism-based; procedure, shortened: as §5

SMILES | pIC50 (Estrogen receptor) | pIC50 (T47D) | pIC50 (MCF7) | also measured
O=C(Nc1ccc2cc[nH]c2c1)c1ccc(C(F)(F)F)cc1 | 8.09 | 4.29 | 4.20 | –
Cc1ccc(S(=O)(=O)Nc2ccc3cc[nH]c3c2)cc1 | 6.69 | 4.24 | 4.43 | –
COc1ccc(S(=O)(=O)Nc2ccc3cc[nH]c3c2)cc1 | 8.12 | 4.35 | 4.24 | –
O=S(=O)(Nc1ccc2cc[nH]c2c1)c1ccc(Br)cc1 | 7.64 | 4.40 | 4.42 | –
O=C(Nc1ccc2cc[nH]c2c1)c1ccc(F)cc1 | 7.16 | 4.46 | 4.34 | –
O=C(Nc1ccc2cc[nH]c2c1)c1cccc(C(F)(F)F)c1 | 8.75 | 4.55 | 4.51 | Activity [1]: Non-Toxic; Activity (Mus musculus [2]): 64.71%; Activity [3]: Non-Toxic; Activity (Mus musculus [4]): 22.54%; Activity (Ehrlich [5]): Active; Activity (Mus musculus [6]): 57.75%; Activity [7]: Non-Toxic; Activity (Ehrlich [8]): Active; Activity [9]: Non-Toxic; Activity (Ehrlich [10]): Active; Activity (Ehrlich [11]): Active; Activity (Ehrlich [12]): Active; Activity (Mus musculus [13]): 35.3%
CC/C(=C(\c1ccccc1)c1ccc(OCCN(C)C)cc1)c1ccccc1 [TAMOXIFEN] | – | 4.46 | 4.37 | –
O=S(=O)(Nc1ccc2cc[nH]c2c1)c1ccc(Cl)cc1 | 7.35 | 4.34 | 4.27 | –
N#Cc1ccc(C(=O)Nc2ccc3cc[nH]c3c2)cc1 | 8.62 | 4.45 | 4.47 | –
O=S(=O)(Nc1ccc2cc[nH]c2c1)c1ccc(F)cc1 | 8.48 | 4.48 | 4.51 | Activity [1]: Non-Toxic; Activity (Mus musculus [2]): 58.24%; Activity [3]: Non-Toxic; Activity (Ehrlich [14]): inactive; Activity (Mus musculus [4]): 25.35%; Activity (Ehrlich [15]): Active; Activity (Mus musculus [6]): 50%; Activity (Ehrlich [16]): Active; Activity [7]: Non-Toxic; Activity [9]: Non-Toxic; Activity (Ehrlich [17]): Active; Activity (Ehrlich [10]): Active; Activity (Mus musculus [13]): 37.65%
O=C(Nc1ccc2cc[nH]c2c1)c1ccc(Br)cc1 | 8.33 | 4.20 | 4.42 | –
C[C@]12CC[C@@H]3c4ccc(O)cc4C[C@@H](CCCCCCCCC[S+]([O-])CCCC(F)(F)C(F)(F)F)[C@H]3[C@@H]1CC[C@@H]2O (some centres undefined) | – | – | – | Activity (Ehrlich [18]): Active
